The source made the active and inactive calls. The calls are words filed in the database; no cut-off is given here.
What was measured:
[1] = tested on: Bel-7402; test: Effect on AKT expression in human Bel7402 cells at 1 to 2.5 uM after 24 to 72 hrs by Western blot analysis; assay type: ADME, cell-based; conditions: bel-7402, 2.5 µM
Summary of the method: (§1)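 Bel7402 cells (1.5 × 10^5/mL) exposed to compound at 1.0 and 2.5 μM for 24 or 72 h. Lysates (0.05 mg/lane) separated on 12% SDS-PAGE and blotted to nitrocellulose. Probed for total Akt, phospho-Akt (Ser473), total mTOR and phospho-mTOR, HRP secondary, chemiluminescent detection. Quantified from three separate assays, mean ± SD.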

[2] = target: Histone deacetylase 1 (Homo sapiens, UniProt Q13547); test: Inhibition of HDAC1 (unknown origin) using Boc-Lys (Ac)-AMC as substrate incubated for 60 mins by fluorimetric assay
Sequence of Histone deacetylase 1 (Q13547 whole entry): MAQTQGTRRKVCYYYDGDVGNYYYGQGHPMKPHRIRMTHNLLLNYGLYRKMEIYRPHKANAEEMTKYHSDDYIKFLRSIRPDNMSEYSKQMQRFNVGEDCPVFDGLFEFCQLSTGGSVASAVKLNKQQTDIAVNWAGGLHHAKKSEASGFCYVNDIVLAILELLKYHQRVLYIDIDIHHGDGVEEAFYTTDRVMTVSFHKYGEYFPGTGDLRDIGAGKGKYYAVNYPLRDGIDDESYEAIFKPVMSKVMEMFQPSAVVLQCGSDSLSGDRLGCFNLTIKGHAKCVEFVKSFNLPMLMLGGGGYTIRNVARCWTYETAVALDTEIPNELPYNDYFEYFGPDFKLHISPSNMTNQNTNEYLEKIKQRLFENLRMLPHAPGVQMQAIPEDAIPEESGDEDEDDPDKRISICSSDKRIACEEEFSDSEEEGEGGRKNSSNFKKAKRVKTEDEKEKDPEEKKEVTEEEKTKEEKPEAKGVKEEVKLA

[3] = target: T1, Protein deacetylase HDAC6 (Homo sapiens, UniProt Q9UBN7); test: Inhibition of human HDAC6 using Boc-Lys (Ac)-AMC as substrate incubated for 60 mins by fluorimetric assay
T1 sequence (Q9UBN7 whole entry): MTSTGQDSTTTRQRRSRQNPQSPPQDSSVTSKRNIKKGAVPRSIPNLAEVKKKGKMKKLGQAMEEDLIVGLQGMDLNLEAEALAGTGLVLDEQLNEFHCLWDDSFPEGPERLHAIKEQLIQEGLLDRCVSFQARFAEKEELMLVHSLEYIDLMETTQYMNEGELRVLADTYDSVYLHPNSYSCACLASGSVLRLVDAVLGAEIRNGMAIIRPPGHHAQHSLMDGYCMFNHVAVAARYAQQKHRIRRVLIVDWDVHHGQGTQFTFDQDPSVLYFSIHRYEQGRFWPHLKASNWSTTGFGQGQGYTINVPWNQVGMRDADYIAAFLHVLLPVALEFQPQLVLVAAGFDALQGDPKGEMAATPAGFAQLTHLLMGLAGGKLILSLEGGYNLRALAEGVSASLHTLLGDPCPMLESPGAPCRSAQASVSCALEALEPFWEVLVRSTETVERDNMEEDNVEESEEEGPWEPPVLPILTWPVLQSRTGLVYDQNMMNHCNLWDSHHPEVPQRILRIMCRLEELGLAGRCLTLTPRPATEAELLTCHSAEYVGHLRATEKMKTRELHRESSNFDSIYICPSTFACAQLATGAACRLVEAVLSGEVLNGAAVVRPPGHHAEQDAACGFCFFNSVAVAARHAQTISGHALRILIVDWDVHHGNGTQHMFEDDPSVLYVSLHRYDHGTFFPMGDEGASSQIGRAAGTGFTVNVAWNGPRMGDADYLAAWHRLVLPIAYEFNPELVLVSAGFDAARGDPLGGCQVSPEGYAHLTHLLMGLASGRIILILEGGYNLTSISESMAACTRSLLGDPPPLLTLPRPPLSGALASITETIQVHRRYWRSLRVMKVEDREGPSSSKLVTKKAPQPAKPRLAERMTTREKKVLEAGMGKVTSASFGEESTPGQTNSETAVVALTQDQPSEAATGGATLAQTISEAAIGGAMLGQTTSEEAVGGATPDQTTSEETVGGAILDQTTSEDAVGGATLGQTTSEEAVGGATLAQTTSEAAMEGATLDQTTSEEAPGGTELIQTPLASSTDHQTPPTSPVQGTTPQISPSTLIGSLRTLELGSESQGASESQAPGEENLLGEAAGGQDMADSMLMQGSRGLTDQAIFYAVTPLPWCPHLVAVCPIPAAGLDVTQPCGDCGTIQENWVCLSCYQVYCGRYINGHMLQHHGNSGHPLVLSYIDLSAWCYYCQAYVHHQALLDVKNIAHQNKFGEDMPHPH

[4] = tested on: Bel-7402; test: Induction of apoptosis in human Bel7402 cells assessed as increase in Bax expression after 72 hrs by Western blot analysis; assay type: functional, cell-based
Summary of the method: (§2)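 Subconfluent Bel7402 cells (1.5 × 10^5/mL) exposed to vehicle or compound for 72 h, then lysed. Lysates (0.05 mg/lane) run on 12% SDS-PAGE, transferred to nitrocellulose, blocked in 5% nonfat milk. Probed for Bax, Bcl-2, cleaved caspase-3 and cleaved PARP, with HRP secondary and chemiluminescence. Levels normalized to β-actin; three separate assays, mean ± SD.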

[5] = Inhibition of PI3K/AKT/mTOR signaling in human Bel7402 cells assessed as reduction in mTOR phosphorylation after 24 to 72 hrs by Western blot analysis; assay type: cell-based; summary of the method: as §1
[6] = tested on: Bel-7402; test: Induction of autophagy in human Bel7402 cells assessed as upregulation of LC3-2 level at 1 uM after 24 to 72 hrs by Western blot analysis; assay type: functional, cell-based
Summary of the method: (§3)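 Bel7402 cells (1.5 × 10^5/mL) exposed to compound at indicated doses, or vehicle, for 24 or 72 h. Lysates (0.05 mg/lane) separated on 12% SDS-PAGE, blotted to nitrocellulose, blocked in 5% milk. Probed with anti-LC3, anti-p62 and anti-beclin-1, HRP secondary, chemiluminescent detection. Levels quantified relative to β-actin; three separate assays, mean ± SD.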

[7] = tested on: HepG2; test: Antiproliferative activity against human HepG2 cells after 72 hrs by MTT assay; assay type: functional, cell-based; conditions: HepG2, 72 h
[8] = tested on: Bel-7402; test: Induction of apoptosis in human Bel7402 cells assessed as increase in cleaved caspase-3 level at 1 uM after 72 hrs by Western blot analysis; assay type: functional, cell-based; summary of the method: as §2
[9] = tested on: Bel7402/5-FU; test: Antiproliferative activity against human Bel7402/5-FU cells at 0.2 to 5 uM after 72 hrs by MTT assay; assay type: functional, cell-based
Summary of the method: (§4)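 Cells grown in DMEM with 10% heat-inactivated FBS, penicillin/streptomycin, 37 °C, 5% CO2. Seeded at 10^4 cells/mL overnight, then exposed to a range of compound concentrations for 72 h; 0.1% DMSO negative control. MTT (5 mg/mL stock) added, absorbance read at 570 nm; percent inhibition from three independent experiments, mean ± SD.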

[10] = tested on: Bel-7402; test: Antiproliferative activity against human Bel7402 cells at 0.2 to 5 uM after 72 hrs by MTT assay; assay type: functional, cell-based; summary of the method: as §4
[11] = tested on: Bel-7402; test: Induction of autophagy in human Bel7402 cells assessed as downregulation of p62 level at 1 to 5 uM after 24 to 72 hrs by Western blot analysis; assay type: functional, cell-based; summary of the method: as §3
[12] = species on record: Homo sapiens; test: Selectivity ratio of IC50 for HDAC1 (unknown origin) to IC50 for human HDAC6
Summary of the method: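 Recombinant human HDAC1, 3, 6 and 8 (fluorimetric kit) incubated with compound over a range of concentrations and Boc-Lys(Ac)-AMC substrate at 37 °C for 60 min. Reaction quenched with lysine developer; after 30 min, fluorescence read at ex 355/em 460 nm. Inhibition taken relative to control and IC50 fitted; ratios built from these IC50s.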

[13] = tested on: Bel-7402; test: Induction of apoptosis in human Bel7402 cells assessed as decrease in Bcl-2 expression after 72 hrs by Western blot analysis; assay type: functional, cell-based; summary of the method: as §2

COc1ccc(-c2nc(NCCCOc3ccc(/C=C/C(=O)NO)cc3OC)cc3c2[nH]c2ccccc23)cc1
Activity [1]: Non-Toxic
IC50 [2]: 27 nM
IC50 [3]: 13 nM
Activity [4]: Dose-dependent effect
inhibition [5]: Dose-dependent effect
Activity [6]: Active
IC50 [7]: 1400 nM
Activity [8]: Active
Activity [9]: Active
Activity [10]: Active
Activity [11]: Active
Ratio IC50 [12]: 2
Activity [13]: Dose-dependent effect

— ChEMBL document CHEMBL4376807, “Hydroxamic Acid Derivatives of β-Carboline/Hydroxycinnamic Acid Hybrids Inducing Apoptosis and Autophagy through the PI3K/Akt/mTOR Pathways” (J Nat Prod, 2019)
